Measurements published in PubChem BioAssay AID1656 (Sanford-Burnham Center for Chemical Genomics, 2009).
In all, about 240,000 compounds went through this assay and about 950 (0.4%) were called active.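 The calls were made as follows: active = lipid droplet intensity inhibited by at least 50%, with more than 500 cells counted; inconclusive = wells with under 300 cells, treated as cytotoxic; inactive = the rest.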 For the sample, actives were picked, then their nearest neighbours and some compounds at random.

Test: inhibitors of hepatocyte lipid droplet formation, primary screen, imaging, high-throughput imaging, BODIPY stain (AID 1656);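 as to cell count: cells counted across two imaged fields per well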
Settings: AML12 mouse hepatocytes, oleate lipid droplets, at 6.5 µM; cell count: measured here: cell count, cytotoxicity flag; inhibition: stronger effect = higher value
Method in brief: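 Assay system: AML12 hepatocytes (mouse) / Also added: 100 µM oleic acid challenge / Times: overnight treatment with compound plus oleate / Detection: high-content imaging of BODIPY-stained droplets and DAPI nuclei / Evaluation: % inhibition of lipid droplet signal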

Structure (SMILES) | cell count | inhibition
O=C(CCCN1C(=O)/C(=C\c2ccco2)SC1=S)Nc1cccc2ccccc12 | 553 cells | -6.6% (inactive)
CC1CC(C)CN(CCOc2cccc3ccccc23)C1 (stereo not drawn) | 797 cells | -2.9% (inactive)
O=C(NCC(=O)N1CCN(c2ccccc2O)CC1)c1ccc2ccccc2c1 | 679 cells | -1.6% (inactive)
CCOc1ccc(CCNC(=O)CCc2nnc3ccc(N4CCCC4)nn23)cc1OCC | 752 cells | 69.5% (active)
O=C(/C=C/c1ccc([N+](=O)[O-])o1)NNC(=O)c1ccc(F)cc1 | 473 cells | -82% (inactive)
Cc1nc2cc(C(F)(F)F)ccc2n1CCNc1nc(-c2cc(Cl)c(N)c(Cl)c2)cs1 | 750 cells | 8.1% (inactive)
CCn1c(=S)sc2c(=O)n(CC(=O)Nc3cccc(Br)c3)c(C)nc21 | 740 cells | 8.5% (inactive)
COc1ccc(Cl)cc1NC(=O)CN(C)C(=O)CNC(=O)C12CC3CC(CC(C3)C1)C2 | 778 cells | 18.1% (inactive)
CCOC(=O)C1=C(C)OC(N)=C(C#N)C1c1cncc(-c2ccc(F)cc2)c1 (stereo not drawn) | 619 cells | -2.2% (inactive)
CCOc1ccc(CCNC(=O)CSc2cc(=O)n(C)c3ccc(Cl)cc23)cc1OCC | 659 cells | 93.9% (active)
Cc1ccccc1NC(=O)CSc1ccc2nnc(-c3ccccn3)n2n1 | 640 cells | 22.7% (inactive)
Cc1nn(C(C)C(=O)NCCC2=CCCCC2)c(=O)c2nn(-c3ccccc3)c(C)c12 (stereo not drawn) | 685 cells | -3.8% (inactive)
Cc1ccc(Nc2ccc(C(N)=O)cc2[N+](=O)[O-])cc1 | 630 cells | -6.1% (inactive)
CCc1ccc(NC(=O)C(C)OC(=O)/C=C/c2cccc([N+](=O)[O-])c2)cc1 (stereo not drawn) | 651 cells | 60% (active)
CCCc1cc(C(=O)N2CCCC(CO)(CCCc3ccccc3)C2)n(C)n1 (stereo not drawn) | 631 cells | -27.5% (inactive)
CC(=O)c1cccc(NC(=O)CN2C(=O)c3cccnc3Oc3ccc(Cl)cc32)c1 | 693 cells | -16.7% (inactive)
CN(C)c1ccc(Nc2c3c4c(cccc4n(C)c2=O)C(=O)c2ccccc2-3)cc1 | 681 cells | 75.9% (active)
Cc1cc(N2CCN(c3ccccc3)CC2)nc(N2CCOCC2)n1 | 649 cells | -5.7% (inactive)
COc1ccc(C)cc1Nc1n[n+](-c2ccccc2)c(-c2cccc(Cl)c2Cl)s1 | 778 cells | -4.7% (inactive)
CC(C)(C)NS(=O)(=O)c1ccc(NC(=O)C2CCCO2)cc1 (stereo not drawn) | 829 cells | 2.6% (inactive)
CC(Nc1nc(C(F)(F)F)nc2ccccc12)c1cccs1 (stereo not drawn) | 808 cells | -12.3% (inactive)
CCOCCCNc1nc(-c2ccccc2)nc2ccccc12 | 835 cells | 1.2% (inactive)
CCn1c(SCc2cccc(C(=O)O)c2)nnc1-c1ccc(Cl)cc1 | 802 cells | 11.8% (inactive)
Cc1cccnc1CC(C)NC(=O)c1cc(COc2cncc(Cl)c2)on1 (stereo not drawn) | 704 cells | 3.6% (inactive)
CS(=O)(=O)N(CC(=O)N1CCOCC1)c1cccc(Cl)c1Cl | 792 cells | -9.9% (inactive)
CCN(CCCNC(=O)CSc1cc(=O)n(C)c2cc(Cl)ccc12)Cc1ccccc1 | 704 cells | 18.8% (inactive)
O=C(Cn1cnc2cc([N+](=O)[O-])ccc2c1=O)NC(=O)NCc1ccccc1 | 618 cells | -1% (inactive)

Structure (SMILES) | cell count | inhibition
CCC(C(=O)NCc1ccc(OC)cc1)n1nc(C)n2c(cc3occc32)c1=O (stereo not drawn) | 780 cells | -2.7% (inactive)
Cc1cccc(N2CCN(C(=O)c3cccc(N4C(=O)C5C6C=CC(C6)C5C4=O)c3)CC2)c1C (stereo not drawn) | 793 cells | -0.4% (inactive)
O=c1[nH]cccc1-c1nc2ccccc2n1Cc1ccc(Cl)cc1 | 844 cells | 10.1% (inactive)
CC(NC(=O)CNC(=O)Cc1cccc2ccccc12)c1ccc(S(N)(=O)=O)cc1 (stereo not drawn) | 734 cells | 13.3% (inactive)
Cc1ccc(NC(=O)c2cc(-c3ccccc3O)n[nH]2)cc1C | 660 cells | 31.5% (inactive)
O=C(C1CCCN(S(=O)(=O)c2ccc([N+](=O)[O-])cc2)C1)N1CCCCC1 (stereo not drawn) | 814 cells | 0.4% (inactive)
CCn1cc(S(=O)(=O)c2cccc(C)c2)c(=O)c2cc(F)c(N3CCN(C)CC3)cc21 | 738 cells | 7.2% (inactive)
COc1ccc(/C=N/NC(=O)c2ccccc2)cc1OS(=O)(=O)c1ccccc1 | 657 cells | -6% (inactive)
CCCN1CCn2c3c(c4cc(Br)ccc42)CCCC31 (stereo not drawn) | 795 cells | -5.9% (inactive)
CCOC(=O)CC1(NC(=O)c2cc(COc3cncc(Cl)c3)on2)CCCCC1 | 665 cells | 11.8% (inactive)
Cc1ccc(Nc2cc(C)nc3c(C)ccc([N+](=O)[O-])c23)cc1 | 674 cells | 57.6% (active)
CC(=O)N1CCN(c2ccccc2NC(=S)NC(=O)c2cc3ccccc3o2)CC1 | 682 cells | 29.4% (inactive)
N#C/C(=C/c1ccc(N2CCOCC2)o1)C(=O)N1CCOCC1 | 636 cells | -9.6% (inactive)
COc1ccc(NC(=O)CN2C(=O)COc3ccc(S(=O)(=O)N4CCOCC4)cc32)c(OC)c1 | 694 cells | -1.6% (inactive)
CCOC(=O)C1(Cc2ccccc2C)CCCN(C(=O)CCc2c(C)noc2C)C1 (stereo not drawn) | 656 cells | -27.4% (inactive)
CN(CC1CCCO1)S(=O)(=O)c1ccc(C(=O)Nc2ccc([N+](=O)[O-])cc2)cc1 (stereo not drawn) | 854 cells | 0.6% (inactive)
O=C(NCCCN1CCCC1=O)C(=O)NCC1OCCN1S(=O)(=O)c1ccc(Br)cc1 (stereo not drawn) | 666 cells | -6.7% (inactive)
C=C(C)Cn1c(N2CCCC2)nc2c1c(=O)[nH]c(=O)n2C | 632 cells | -2.2% (inactive)
COC(=O)c1ccc(COc2ccc(/C=C/C(=O)c3ccc(OC)c(CSCC(=O)O)c3)cc2OC)cc1 | 891 cells | -2% (inactive)
C=CCSc1nnc(N2C(=O)C(O)=C(C(=O)c3ccco3)C2c2ccc(F)cc2)s1 (stereo not drawn) | 710 cells | -21.4% (inactive)
CN(CC1CCCO1)S(=O)(=O)c1ccc(C(=O)Nc2ccc(F)cc2)cc1 (stereo not drawn) | 687 cells | -1.2% (inactive)
CCCNC(=O)CCc1c(C)nc2c(c(C)nn2-c2ccc(C)cc2)c1C | 848 cells | 10.2% (inactive)
COc1ccccc1N1CCN(S(=O)(=O)c2ccc3c(c2)NC(=O)CS3)CC1 | 687 cells | -12.7% (inactive)
CCOCCCN(C)C1CCN(C(=O)c2oc3ccccc3c2NC(=O)COc2cccc(C)c2)CC1 | 640 cells | -24.8% (inactive)
Cc1cc(-n2nc(C)cc2C)n2nc(C)c(-c3ccccc3)c2n1 | 801 cells | 10% (inactive)
C(=N/Nc1cc(N2CCOCC2)nc(N2CCOCC2)n1)/c1ccccc1 | 583 cells | 120% (active)
O=C(CN1CCc2cc3c(cc2C1)OCCCO3)Nc1ccccc1 | 784 cells | 77.1% (active)

Structure (SMILES) | cell count | inhibition
COc1cccc(C(=O)N/N=C(\C)c2cccc(NC(=O)c3ccc(F)cc3)c2)c1OC | 678 cells | -6.8% (inactive)
CC(C)(C)NC(=O)Cn1cnc2cc([N+](=O)[O-])ccc2c1=O | 720 cells | 58.1% (active)
CC1(C)CC(=O)C(N=Nc2c(F)cccc2F)=C(O)C1 | 713 cells | 8.6% (inactive)
CC(Cc1cccs1)N(Cc1ccc(Cl)cc1)C(=O)c1ccncc1 (stereo not drawn) | 838 cells | -16% (inactive)
CCc1ccc2nc(N(CCCN(C)C)C(=O)c3ccc4c(c3)OCCO4)sc2c1 | 802 cells | 0% (inactive)
Cc1cc(C(C)(C)C)n2nc(C)c(-c3ccccc3)c2n1 | 401 cells | 2% (inactive)
COc1cc(SC)ccc1C(=O)N(Cc1ccccc1)c1ccccc1 | 608 cells | -8.6% (inactive)
Cc1ccc(NC(=O)O/N=C/c2cccc([N+](=O)[O-])c2)cc1 | 427 cells | -4.6% (inactive)
CCOc1ccccc1-c1cc(C(=O)N/N=C(\C)c2cccnc2)c2ccccc2n1 | 660 cells | -32% (inactive)
COc1cc(/C=C/C(=O)N2CCc3ccccc3C2)cc(OC)c1OC | 825 cells | 0% (inactive)
CC(C)c1nc(SCC(=O)Nc2cccc(C(=O)O)c2)c2c3c(sc2n1)CCCC3 | 835 cells | -26% (inactive)
CCOc1ccc(NC(=O)CCCCCN2C(=O)[C@@H]3Cc4ccccc4CN3C2=O)cc1 | 676 cells | 11.7% (inactive)
Cc1cc(N2CCCC2)n2nc(C)c(-c3ccccc3)c2n1 | 697 cells | 51.4% (active)
COc1ccc(CN(CC(=O)NC2CCCC2)C(=O)CCC(=O)Nc2cc(C)on2)cc1 | 702 cells | -31.7% (inactive)
CCCCNC(=O)c1cn(CC)c2cc(N3CCN(C(=O)c4ccco4)CC3)c(F)cc2c1=O | 705 cells | -15.8% (inactive)
COc1ccc(/C=C(/NC(=O)c2ccco2)C(=O)Nc2ccc(C(C)=O)cc2)cc1 | 829 cells | 8.8% (inactive)
CCSc1nsc(NC(=O)Nc2ccccc2OC)n1 | 808 cells | -10.6% (inactive)
O=C(NC(=S)Nc1ccccc1N1CCCCC1)c1ccc(F)cc1 | 720 cells | 8.8% (inactive)
CCOC(=O)[C@H]1[C@H]2COc3cc(OC)ccc3[C@@H]2N2C(=O)N(c3ccc(Br)cc3)C(=O)[C@@]12C | 831 cells | -8.9% (inactive)
CN(C(=O)c1cc2c(=O)n3ccccc3nc2s1)C1CCCCC1 | 654 cells | -14.1% (inactive)
COc1ccc(Oc2cn[nH]c2-c2ccc(OC)cc2O)cc1 | 836 cells | -10.9% (inactive)
COc1ccc(CCNC(=O)COC(=O)/C=C/c2cccs2)cc1OC | 727 cells | 2.8% (inactive)
O=C(Nc1ncc([N+](=O)[O-])s1)C1COc2ccccc2O1 (stereo not drawn) | 840 cells | -18.9% (inactive)
Cc1cccc2c1cnn2C(=O)CCC(=O)NC1CCCCC1 | 740 cells | -7.9% (inactive)
Cc1cc(Nc2ccc(N3CCOCC3)cc2)c2cccc(C)c2n1 | 761 cells | 11.3% (inactive)
